The source of these data is ChEMBL document CHEMBL1275530, “Aspergillus fumigatus forms biofilms with reduced antifungal drug susceptibility on bronchial epithelial cells” (2008).

Converted amounts (≈) assume the structure as drawn. *1 amine or outer side, *2 acyl side, *3 side chain or, on linkers, in order; H or OH if unused. Where a SMILES comes first, the peptide text is derived from it. Bridges are numbered along the chain shown (N, C = ends). [ ]: non-standard residue; d: D form. The star is where a group is joined. hTyr(3S-OH,4S-OH,3'-OSO3H) = N[C@H](C(=O)O)[C@H](O)[C@@H](O)c1ccc(O)c(OS(=O)(=O)O)c1; Orn(4R-OH,5R-OH) = O=C([C@H](C[C@@H](O)[C@@H](O)N[*:3])N[*:1])[*:2]; Pro(3S-OH,4S-Me) = C[C@H]1CN[C@H](C(=O)O)[C@H]1O; X1 = CCCCCOc1ccc(-c2cc(-c3ccc(C(=O)*)cc3)no2)cc1; Gln(3R-OH) = NC(=O)C[C@@H](O)[C@H](N)C(=O)O; Hyp = O=C(O)[C@@H]1C[C@@H](O)CN1

Type in all cases: functional
Experiment [1] relates to Aspergillus fumigatus. Briefly: Antifungal activity against Aspergillus fumigatus ATCC 9197 grown as biofilm on 16HBE cell after 24 to 48 hrs by XTT assay. The essentials:
(§1)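 Biofilm grown in PS 96-well plates on confluent 16HBE14o− (1) or CFBE41o− (2) cells on fibronectin/collagen coating. Conidia (10^6/ml) in MEM plus 10% FCS adhered 2 h at 37°C, 5% CO2. Drugs were added after 24–48 h of biofilm growth and incubated another 24 h and 48 h. Sessile MIC was read by XTT as 50% (MIC-2) or 90% (MIC-1) inhibition of metabolic activity versus drug-free control. CFU were also plated. Three repeats.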
(In general: Formazan colour is commonly taken as a measure of viable cells.)

The test system of experiment [2] is Aspergillus fumigatus. Description: Antifungal activity against Aspergillus fumigatus ATCC 9197 grown as planktonic cell on 16HBE cell after 48 hrs by broth microdilution method. The following applies: ATCC 9197, 48 h. The essentials:
(§2)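 CLSI M38-A broth microdilution on planktonic conidia, with drugs added at once and end points read at 24 h and 48 h. Ranges in μg/ml: AMB 0.06 to 32; liposomal AMB, voriconazole, posaconazole, itraconazole, caspofungin and micafungin 0.03 to 16. Inoculum was the same as in the XTT assay. Three repeats.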

In experiment [3] the test system is Aspergillus fumigatus. Description: Antifungal activity against Aspergillus fumigatus ATCC 9197 grown as biofilm on CFBE41o cell after 24 to 48 hrs by XTT assay. The essentials:
as §1

For experiment [4], the system named is Aspergillus fumigatus. Description: Antifungal activity against Aspergillus fumigatus ATCC 9197 grown as planktonic cell on CFBE41o cell after 48 hrs by broth microdilution method. The note with it: ATCC 9197, 48 h. In a few lines:
as §2
A general note: In broth dilution the organism is exposed to a series of concentrations in liquid medium.

Experiment [5] concerns Aspergillus fumigatus. Description: Antifungal activity against Aspergillus fumigatus ATCC 9197 grown as biofilm on polystyrene after 24 to 48 hrs by XTT assay. In a few lines:
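Biofilm was formed on polystyrene without epithelial cells, starting from 10^6 conidia/ml in MEM plus 10% FCS. Drugs were added after 24–48 h of biofilm growth. After a further 24 h and 48 h, XTT reduction gave MICs at 50% and 90% inhibition of metabolic activity relative to a drug-free control.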

For experiment [6], the system named is Aspergillus fumigatus. Briefly: Antifungal activity against Aspergillus fumigatus ATCC 9197 grown as planktonic cell on polystyrene after 48 hrs by broth microdilution method. The note with it: ATCC 9197, 48 h. The essentials: as §2

For `CCC(C)n1ncn(-c2ccc(N3CCN(c4ccc(OCC5COC(Cn6cncn6)(c6ccc(Cl)cc6Cl)O5)cc4)CC3)cc2)c1=O` (stereo unspecified) [ITRACONAZOLE], the MIC50 in the experiment on Aspergillus fumigatus [1] came to 1 µg/mL (≈ 1.42 µM); with Aspergillus fumigatus [2], 0.125 µg/mL (≈ 0.177 µM); with Aspergillus fumigatus [3], 1 µg/mL (≈ 1.42 µM); against Aspergillus fumigatus [4], 0.125 µg/mL (≈ 0.177 µM); in the experiment on Aspergillus fumigatus [5], 2 µg/mL (≈ 2.83 µM); against Aspergillus fumigatus [6] it was 0.5 µg/mL (≈ 0.709 µM). The MIC90 is 1 µg/mL (≈ 1.42 µM) with Aspergillus fumigatus [1]; 0.25 µg/mL (≈ 0.354 µM) against Aspergillus fumigatus [2]; 2 µg/mL (≈ 2.83 µM) against Aspergillus fumigatus [3]; 0.25 µg/mL (≈ 0.354 µM) with Aspergillus fumigatus [4]; 4 µg/mL (≈ 5.67 µM) against Aspergillus fumigatus [5]; 1 µg/mL (≈ 1.42 µM) in the experiment with Aspergillus fumigatus [6].

`C[C@@H]1[C@H](O)[C@@H](C)/C=C/C=C/C=C/C=C/C=C/C=C/C=C/[C@H](O[C@@H]2O[C@H](C)[C@@H](O)[C@H](N)[C@@H]2O)C[C@@H]2O[C@](O)(C[C@@H](O)C[C@@H](O)[C@H](O)CC[C@@H](O)C[C@@H](O)CC(=O)O[C@H]1C)C[C@H](O)[C@H]2C(=O)O` [AMPHOTERICIN B]: the MIC50 in the experiment with Aspergillus fumigatus [1] was determined as 2 µg/mL (≈ 2.16 µM); with Aspergillus fumigatus [2], 0.5 µg/mL (≈ 0.541 µM); in the experiment with Aspergillus fumigatus [3] it was 4 µg/mL (≈ 4.33 µM); against Aspergillus fumigatus [4], 0.5 µg/mL (≈ 0.541 µM); with Aspergillus fumigatus [5], 8 µg/mL (≈ 8.66 µM); against Aspergillus fumigatus [6], 1 µg/mL (≈ 1.08 µM). Besides, the MIC90 is 4 µg/mL (≈ 4.33 µM) with Aspergillus fumigatus [1]; 1 µg/mL (≈ 1.08 µM) in the experiment with Aspergillus fumigatus [2]; 8 µg/mL (≈ 8.66 µM) in the experiment on Aspergillus fumigatus [3]; 1 µg/mL (≈ 1.08 µM) with Aspergillus fumigatus [4]; 16 µg/mL (≈ 17.3 µM) against Aspergillus fumigatus [5]; 1 µg/mL (≈ 1.08 µM) with Aspergillus fumigatus [6].

Consider `C[C@@H](c1ncncc1F)[C@](O)(Cn1cncn1)c1ccc(F)cc1F` [VORICONAZOLE], for which the MIC50 with Aspergillus fumigatus [1] was 1 µg/mL (≈ 2.86 µM); in the experiment on Aspergillus fumigatus [2], 0.125 µg/mL (≈ 0.358 µM); against Aspergillus fumigatus [3], 1 µg/mL (≈ 2.86 µM); against Aspergillus fumigatus [4], 0.125 µg/mL (≈ 0.358 µM). In addition, the MIC90 in the experiment with Aspergillus fumigatus [1] amounted to 1 µg/mL (≈ 2.86 µM); with Aspergillus fumigatus [2], 0.125 µg/mL (≈ 0.358 µM); against Aspergillus fumigatus [3] it was 2 µg/mL (≈ 5.73 µM); in the experiment on Aspergillus fumigatus [4], 0.125 µg/mL (≈ 0.358 µM).

Regarding `CC[C@H](C)C[C@H](C)CCCCCCCCC(=O)N[C@H]1C[C@@H](O)[C@@H](NCCN)NC(=O)[C@@H]2[C@@H](O)CCN2C(=O)[C@H]([C@H](O)CCN)NC(=O)[C@H]([C@H](O)[C@@H](O)c2ccc(O)cc2)NC(=O)[C@@H]2C[C@@H](O)CN2C(=O)[C@H]([C@@H](C)O)NC1=O` [CASPOFUNGIN], the MIC50 was over 8 µg/mL in the experiment on Aspergillus fumigatus [1], 0.5 µg/mL (≈ 0.457 µM) in the experiment with Aspergillus fumigatus [2], over 8 µg/mL with Aspergillus fumigatus [3] and 0.5 µg/mL (≈ 0.457 µM) against Aspergillus fumigatus [4]. Moreover, the MIC90 is over 8 µg/mL with Aspergillus fumigatus [1], 1 µg/mL (≈ 0.915 µM) in the experiment on Aspergillus fumigatus [2], over 8 µg/mL against Aspergillus fumigatus [3] and 1 µg/mL (≈ 0.915 µM) in the experiment with Aspergillus fumigatus [4].

Take `CC[C@@H]([C@H](C)O)n1ncn(-c2ccc(N3CCN(c4ccc(OC[C@@H]5CO[C@@](Cn6cncn6)(c6ccc(F)cc6F)C5)cc4)CC3)cc2)c1=O` [POSACONAZOLE]: the MIC50 with Aspergillus fumigatus [1] came out at 1 µg/mL (≈ 1.43 µM); with Aspergillus fumigatus [2] it was 0.125 µg/mL (≈ 0.178 µM); against Aspergillus fumigatus [3], 1 µg/mL (≈ 1.43 µM); in the experiment on Aspergillus fumigatus [4], 0.125 µg/mL (≈ 0.178 µM). In addition, the MIC90 was found to be 1 µg/mL (≈ 1.43 µM) against Aspergillus fumigatus [1], 0.125 µg/mL (≈ 0.178 µM) in the experiment with Aspergillus fumigatus [2], 2 µg/mL (≈ 2.85 µM) in the experiment with Aspergillus fumigatus [3] and 0.125 µg/mL (≈ 0.178 µM) against Aspergillus fumigatus [4].

As for `CCCCCOc1ccc(-c2cc(-c3ccc(C(=O)N[C@H]4C[C@@H](O)[C@@H](O)NC(=O)[C@@H]5[C@@H](O)[C@@H](C)CN5C(=O)[C@H]([C@H](O)CC(N)=O)NC(=O)[C@H]([C@H](O)[C@@H](O)c5ccc(O)c(OS(=O)(=O)O)c5)NC(=O)[C@@H]5C[C@@H](O)CN5C(=O)[C@H]([C@@H](C)O)NC4=O)cc3)no2)cc1` [MICAFUNGIN] (X1-[Orn(4R-OH,5R-OH)]T[Hyp][hTyr(3S-OH,4S-OH,3'-OSO3H)][Gln(3R-OH)][Pro(3S-OH,4S-Me)]; lactam 1-C), the MIC50 against Aspergillus fumigatus [1] was over 8 µg/mL; in the experiment on Aspergillus fumigatus [2] it was 0.5 µg/mL (≈ 0.394 µM); against Aspergillus fumigatus [3], over 8 µg/mL; in the experiment on Aspergillus fumigatus [4], 0.5 µg/mL (≈ 0.394 µM). In addition, the MIC90 in the experiment with Aspergillus fumigatus [1] was over 8 µg/mL; with Aspergillus fumigatus [2], 1 µg/mL (≈ 0.787 µM); in the experiment with Aspergillus fumigatus [3], over 8 µg/mL; against Aspergillus fumigatus [4], 1 µg/mL (≈ 0.787 µM).
